# Source: PubChem BioAssay AID651647 (Sanford-Burnham Center for Chemical Genomics, 2012)
# Screen size: about 360,000 compounds; about 220 (0.061%) were called active. This excerpt belongs to a sample that is enriched for actives. A number with no mark means an inactive call.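 Rule for the calls: active = GFP/RFP ratio change of at least 30% with cell ATP level not reduced by more than half and red fluorescence within 50% of control; inactive = the rest, inconclusive results apart.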
# Target: Matrix metalloproteinase-14 (Homo sapiens) (UniProt P50281)
# Experiment: MT1-MMP activation inhibitors, cellular reporter – HT1080 RFP-PRO-GFP cells, GFP/RFP fluorescence, primary screen (AID 651647)
# Details: overnight, at 20 µM, hits give high values, percent of plate control window, DMSO zero
# In short: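 Assay system – RFP-PRO-GFP reporter HT1080 cells · Compound dosing – single dose of 20 µM compound, 1% DMSO final · Incubation – overnight compound exposure at 37 °C · Measure – GFP/RFP fluorescence ratio · Benchmarks – DMSO wells and RFP-L50D-GFP cells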
row,Compound,GFP/RFP ratio change
1,CN(C)c1ccc(C=NCCc2ccc(S(N)(=O)=O)cc2)cc1,3.81%
2,CCOc1ccc(NC(=O)[C@H](C)NC(=O)C2CC(=O)N(c3ccc(OC)cc3)C2)cc1 (some centres not stated),0.231%
3,CCc1ccnc(NS(=O)(=O)c2ccc3c(c2)OCCO3)c1,3.33%
4,CCOC(=O)c1cc(-c2sc(NC(=O)c3ccccc3)nc2C)n(Cc2ccccc2)n1,-13.8%
5,Cc1cc2ccccc2n1CCNC(=O)COc1ccc2ccccc2c1,30.8% (active)
6,O=C(c1cccc(S(=O)(=O)N2CCCCCC2)c1)N1CCN(Cc2ccccc2)CC1,-4.24%
7,COc1cc(C2C(N3C(=O)c4ccccc4C3=O)C(=O)N2c2ccc(C)c(C)c2)cc(OC)c1OC (configuration not stated),4.49%
8,CCC1=C(OC(=O)N(CC)CC)N2C(=O)OC(=NCC3CC3)[C@]2(C)[C@H]2C1=CC[C@H]1C(=O)N(CC(=O)OC)C(=O)[C@H]12,-1.64%
9,Cc1cn(C2CC(O)C(CO)O2)c(=O)n(CCCc2ccccc2)c1=O (configuration not stated),5.06%
10,O=C(NCCN1CCOCC1)c1ccccc1N1C(=O)[C@@H]2Cc3c([nH]c4ccccc34)C(c3cccc(Cl)c3)N2C1=O (some centres not stated),-1.74%
11,CCN(CC)C(=O)N1CCN(C(=O)c2ccc(C)cn2)CC1,4.93%
12,CC(=O)c1nn(-c2ccc(C)cc2)cc1C(=O)c1cccc(Br)c1,0.8%
13,Cc1cc(C)cc(Oc2nc3c(C)cccn3c(=O)c2/C=C(\C#N)C(=O)NC2CCS(=O)(=O)C2)c1 (configuration not stated),-5.71%
14,Cc1ccc(C(=O)OCC(=O)Nc2ccc(Cl)cn2)cc1S(=O)(=O)N1CCOCC1,2.27%
15,Cc1ccccc1C(=O)O,-0.112%
16,CC(C)(C)n1nnc(CCc2nnn(C(C)(C)C)n2)n1,2.72%
17,Brc1ccc(Nc2c3c(nc4ncnn24)CCC3)cc1,1.92%
18,CCc1cccc2c(C=C(C#N)C#N)cn(CC(=O)N3CCCCC3)c12,0.243%
19,O=C(NCCCn1ccnc1)C1CCCN(S(=O)(=O)c2cc(Cl)ccc2Cl)C1 (configuration not stated),0.609%
20,O=C(Nc1ccc(N2CCOCC2)nc1)c1c(F)cccc1F,-1.38%
21,CNC(=O)c1[nH]cnc1C(=O)N[C@@H](CC(C)C)C(=O)OCc1ccccc1,3.79%
22,CCN1CCN(c2c(Cl)cccc2NC(=O)c2ccc(Br)o2)CC1,6.59%

row,Compound,GFP/RFP ratio change
1,O=C1CCN(Cc2ccccc2)CCN1[C@H](CSc1ccccc1)c1ccccc1,-2.64%
2,Cc1cc(OCc2ccc(C(=O)Nc3ccc(C(=O)O)cc3)o2)ccc1Cl,1.24%
3,Cc1ccc(-c2nc(CSCC(=O)NC3CCN(Cc4ccccc4)CC3)c(C)o2)cc1,1.7%
4,COc1ccc(C(=O)CN2C(=O)NC(C)(c3ccc(C)cc3)C2=O)cc1OC (configuration not stated),5.51%
5,NS(=O)(=O)c1ccc(N2C(=O)C3C4CC(C(Br)C4Br)C3C2=O)cc1 (configuration not stated),-0.391%
6,O=C(CP(=O)(c1ccccc1)c1ccccc1)N1CCOCC1,1.97%
7,O=S(=O)(Nc1ncccn1)c1ccc(NS(=O)(=O)c2cccc(Cl)c2Cl)cc1,-0.508%
8,O=C(NC1CCCC1)C(c1ccc(Cl)cc1)N(C(=O)c1csnn1)C1CC1 (configuration not stated),-4.04%
9,COC(=O)C(NS(=O)(=O)c1ccc(F)cc1)c1ccccc1 (configuration not stated),0.566%
10,O=C(O)CC(Cn1cnnn1)c1ccccc1 (configuration not stated),-0.417%
11,O=S1(=O)CCOC[C@H](Cc2ccccc2)N1Cc1ccccc1Br,-1.83%
12,CS(=O)(=O)c1ccc2nnn(OCC(=O)Nc3cccc(C#N)c3)c2c1,0.844%
13,Cc1noc(COc2ccccc2OCc2onc(C)c2Cl)c1Cl,-3.96%
14,CCc1ccc(NC(=O)N[C@H](C(=O)O)C(C)CC)cc1 (some centres not stated),2.36%
15,O=C(CSc1nnc(-c2ccc([N+](=O)[O-])cc2)o1)Nc1ccccn1,3.02%
16,COc1ccc(NC2CCCN(C(=O)c3ccccc3-c3ncc[nH]3)C2)cc1 (configuration not stated),3.89%
17,COc1ccc(C)cc1NC(=O)CCCN1C(=O)NC(C)(C)C1=O,-3.61%
18,COC(=O)NNC(=O)C1CCC(C)CC1 (configuration not stated),0.231%
19,Nc1nc(SCc2cccc(Br)c2)n[nH]1,6.02%
20,COc1c(O)cccc1-c1nnn(CCC(=O)OCC(=O)c2ccccc2)n1,4.76%
21,O=C(Nc1ccn(CCCNCc2ccc3[nH]ccc3c2)c(=O)n1)OCc1ccccc1,-0.535%
22,CN(C)S(=O)(=O)c1cccc(NC(=O)COc2ccc3ccccc3c2)c1,3.9%

row,Compound,GFP/RFP ratio change
1,CCCCCCN1C[C@H](O)[C@@H](n2cc(C3CC3)nn2)C[C@@H]1c1ccc(Cl)cc1,2.78%
2,CCOC(=O)C1CCN(C(=O)Nc2ccc(C)c(Cl)c2)CC1,2.62%
3,CN(C(=O)CSc1cccc[n+]1[O-])C1CCCCC1,9.34%
4,CCCCCc1ccc(-c2ccc(C(=O)O)cc2)nc1,0.418%
5,Cc1ccc(S(=O)(=O)N2CC(C)N(S(C)(=O)=O)C2)cc1 (configuration not stated),0.163%
6,Cc1[nH]c2ccccc2c1-c1ccc(Cl)nn1,-0.969%
7,Cc1cc(C)c(C#N)c(SCS(=O)c2ccc(C(C)(C)C)cc2)n1 (configuration not stated),3.13%
8,CC(C)COC(=O)C1C2C=CC3(CN(C(C)c4ccc(Br)cc4)C(=O)C13)O2 (configuration not stated),3.45%
9,O=C(c1cc2c(s1)CCC2)N1CCN(c2ccccc2)CC1,-1.39%
10,COc1ccc(C(=O)COC(=O)c2c(C)noc2C)cc1Cl,0.327%
11,CC1(C)CC(=O)NC=C(c2ccccc2)C1,0.817%
12,COc1ccc(-c2noc(C(C)NS(=O)(=O)c3ccc(NC(C)=O)cc3)n2)cc1 (configuration not stated),-4.06%
13,CC(C)CC(O)C1CCN(C(=O)CCc2nnc(-c3ccc4c(c3)OCO4)o2)CC1 (configuration not stated),1.69%
14,Cc1ccc(NC(=O)CSc2nnc(CNC(=O)c3ccccc3F)o2)cc1Cl,3.87%
15,O=C1CCCC(O)=C1N=Nc1ccc(S(=O)(=O)N2CCOCC2)cc1,48.9% (active)
16,CCOC(=O)/C(N=Nc1cc(C(=O)O)cc(C(=O)O)c1)=C(\O)CCl,-3.33%
17,O=[N+]([O-])c1cc(S(=O)(=O)N2CCCC2)ccc1NN=C1CCCC1,0.0654%
18,CC(=O)c1cccc(-c2cnc3c(NC=O)cc(-c4ccc(N5CCN(C)CC5)cc4)cn23)c1,-9.51%
19,O=C(C1CCN(S(=O)(=O)Cc2ccccc2)CC1)N1CCCc2ccccc21,-2.92%
20,CC1(C)N=C(c2ccccn2)C(C)(C)N1O,-4.4%
21,COc1ccc(CCN2CC(C(=O)NCCN3CCNC3=O)CCC2=O)cc1 (configuration not stated),0.0278%
22,CC(Sc1nncs1)C(=O)NCc1ccc2c(c1)OCO2 (configuration not stated),2.24%

row,Compound,GFP/RFP ratio change
1,COCCNC(=O)COc1ccc(N(C)S(=O)(=O)c2ccc3ccccc3c2)cc1,0.935%
2,CCc1cc(-c2nnn(CCC3COCCO3)c2CC)ccc1-c1cn(Cc2ccc3ccccc3c2)nn1 (configuration not stated),2.05%
3,C[C@@H](CN1CCC[C@H]1CN1C(N)=NC[C@@H]1Cc1ccccc1)N1C[C@@H](Cc2ccccc2)N(CCCC2CCCC2)C1=N,1.74%
4,O=C(c1cccc(Cl)c1)N1CCN(Cc2ccccc2)CC1,30.7% (active)
5,COc1ccc2c(c1OC)C(=O)N(c1ncn[nH]1)C2,5.29%
6,CCC(C(=O)NCc1ccc(OC)cc1)n1nc(C)n2c(cc3occc32)c1=O (configuration not stated),-2.32%
7,O=C(Nc1ccccc1F)C1C2C=CC3(O2)C1C(=O)N(c1cccnc1)C3C(=O)NC1CCCCC1 (configuration not stated),1.65%
8,O=C(COc1ncnc2c(Cl)cc(Cl)cc12)N1CCN(S(=O)(=O)c2ccccc2)CC1,-1.19%
9,CN(C)c1ccc(NC(=O)CN2C3CCCC2CC(NC(=O)c2ccccc2)C3)cc1 (configuration not stated),6.85%
10,O=C(c1cccc(S(=O)(=O)N2CCCC2)c1)N(Cc1ccco1)C1CCS(=O)(=O)C1 (configuration not stated),-1.85%
11,Cc1ccc2c(c1)N(S(=O)(=O)c1cc(-c3cc(C)no3)ccc1C)CCO2,0.714%
12,O=c1[nH]snc1-c1c(Cl)cccc1Cl,-2.44%
13,C/C(=N\c1nc2ccccc2n1C)c1cc(Cl)ccc1O,1.93%
14,O=C(CSc1nnc(-c2ccoc2)o1)N1CCOCC1,-1.67%
15,COCCCNC(=O)CN1C(=O)CSc2ccc(S(=O)(=O)N3CCOCC3)cc21,-2.33%
16,CN1CC(c2ccccc2)C2(COc3ccccc3C2=O)C12C(=O)Nc1ccccc12 (configuration not stated),-4.6%
17,CC(C)(C)OC(=O)N1CCN(C(=O)c2[nH]c(C(F)(F)F)nc2-c2ccccc2)CC1,3.61%
18,CC(C)CC(=O)N1CCN(Cc2cccc(Cl)c2)CC1,-0.171%
19,CCCOC1CCCN(C(=O)c2cc(COc3cncc(Cl)c3)on2)C1 (configuration not stated),0.805%
20,COc1ccc(CC(NC(C)=O)C(=O)N2CCN(C(=O)Nc3cccc(Cl)c3)CC2)cc1OC (configuration not stated),-3.43%
21,CCOC(=O)c1cnc2c(c(C)nn2CC)c1Cl,2.11%
